# Results collected from several papers.
# Protocols differ between the studies behind these lines.
# Target: Serine/threonine-protein kinase N1 (PKN1, Homo sapiens, UniProt Q16512)
SMILES,effect on,mode,technique,tested at,endpoint,value
O=c1[nH]c2ccc(Cl)cc2c(N[C@@H]2CN3CCC2CC3)c1-c1nc2ccccc2[nH]1,enzyme activity,inhibitor,,1 µM,activity vs control,-1%
COc1ncccc1-c1cnn2ccc(N3CCN(C(=O)OC(C)C)CC3)nc12,binding,,competition with immobilised ligand,1 µM,remaining binding,90%
Cn1cc(-c2cccc(N3CCc4c(sc5c4CC(C)(C)C5)C3=O)c2CO)cc(Nc2ccncn2)c1=O,enzyme activity,inhibitor,,1 µM,inhibition,1%
O=c1[nH]c2ccccc2n1C1CCN(Cc2ccc(-c3[nH]c4cc5ncnc5cc4nc3-c3ccccc3)cc2)CC1,cell-free assay,,,0.5 µM,remaining signal,90.3%
N#CC1(c2ccccn2)CCN(Cc2cc(C(=O)O)c(=O)n3ccccc23)CC1,cell-free assay,,competition with immobilised ligand,1 µM,remaining binding,100%
CC(C)(C)c1cc(C=C(C#N)C#N)cc(Br)c1O,enzyme activity,inhibitor,,0.5 µM,remaining activity,94.5%
Nc1ncc(-c2nc(N3CCOCC3)nc(N3CCOCC3)n2)c(C(F)F)n1,binding,,competition with immobilised ligand,10 µM,remaining binding,49%
Cc1ccccc1-n1c(Cn2cnc3c(N)ncnc32)nc2cccc(C)c2c1=O,enzyme activity,inhibitor,,1 µM,activity vs control,81%
Cn1cncc1[C@@](O)(COc1ccc(C#N)cc1-c1ccc(OC(F)(F)F)cc1)c1ccc(C#N)cc1,cell-free assay,,competition with immobilised ligand,1 µM,remaining binding,100%
Cc1n[nH]c2ccc(-c3cncc(OC[C@@H](N)Cc4c[nH]c5ccccc45)c3)cc12,enzyme activity,inhibitor,,1 µM,activity vs control,-1%
Cn1cc(-c2cc(F)cc(N3CCn4c(cc5c4CCCC5)C3=O)c2CO)cc(Nc2ccc(N3CCN(C4COC4)CC3)cn2)c1=O,enzyme activity,inhibitor,,0.1 µM,inhibition,11%
